The term IC50 denotes the concentration that gives 50% inhibition.

“And” between values parts separate entries of the source, which are not always exact repeats. Equal values may be shown once. The source made the active and inactive calls. The calls are words filed in the database; no cut-off is given here.

Series [1] relates to Liver. Nature of the series: Induction of HO-1 expression in CD-1 mouse liver at 1 umol administered via gavage measured after 6 hrs by Western blotting. It is filed as functional, tissue-based. On the technique in general: In western blotting, separated proteins are transferred to a membrane and probed.
A further series deals with Stomach. Put plainly: Induction of HO-1 expression in CD-1 mouse stomach at 1 umol administered via gavage measured after 6 hrs by Western blotting. It is filed as functional, tissue-based. The procedure, abridged:
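Male CD-1 mice, three per group, received 1 μmol of compound in DMSO by gavage. Stomachs were harvested 6 h later, and HO-1 was detected by Western blot of tissue.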

The test system of series [2] is Liver. Put plainly: Antitumor activity against aflatoxin B1-induced tumorigenesis in F344 rat liver assessed as reduction in tumor burden at 10 umol/kg administered via gavage relative to control. The format is functional. On the set-up: scale not given: the % may be the effect or the level left. The procedure, abridged:
(§1)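 Short-term rat model of liver tumorigenesis induced with aflatoxin B1. Test agent was given at 0.3 to 60 μmol/kg. Preneoplastic foci were scored in liver, and tumor burden was expressed against the AFB1-treated positive control group.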

In series [3] the test system is RAW264.7. Nature of the series: Antiinflammatory activity in mouse RAW264.7 cells assessed as inhibition of IFN-gamma induced NO production after 24 hrs by Griess reaction. The format is functional, cell-based. The procedure, abridged:
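RAW 264.7 cells exposed to serial concentrations of compound together with IFN-γ (10 ng/mL) for 24 h; NO in supernatants quantified by Griess reaction. IC50 tested over 0.1 pM to 10 μM in 10-fold steps; values averaged from two separate experiments.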
Background: Nitrite, measured by Griess reagent, commonly stands in for NO production.

In series [4] the test system is Rattus norvegicus. Put plainly: Toxicity in F344 rat assessed as growth rate at 0.3 to 60 umol administered via gavage. As to conditions: in vivo, po. The format is organism-based. A digest of the protocol:
(§2)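 Tolerability was checked in rats in the aflatoxin B1 short-term hepatic tumorigenesis study, dosed at 0.3 to 60 μmol/kg. Growth rate and final body weight were compared with controls not given AFB1.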

Series [5] relates to Rattus norvegicus. Put plainly: Toxicity in F344 rat assessed as effect on body weight at 0.3 to 60 umol administered via gavage. The format is organism-based. As to conditions: in vivo, po. A digest of the protocol:
as §2

In series [6] the target is NAD(P)H dehydrogenase [quinone] 1 (Mus musculus) (UniProt Q64669). Put plainly: Induction of NQO1 activity in mouse Hepa-1c1c7 cells after 48 hrs. It is filed as cell-based.
Chain of NAD(P)H dehydrogenase [quinone] 1 (Mus musculus) (Q64669 whole entry): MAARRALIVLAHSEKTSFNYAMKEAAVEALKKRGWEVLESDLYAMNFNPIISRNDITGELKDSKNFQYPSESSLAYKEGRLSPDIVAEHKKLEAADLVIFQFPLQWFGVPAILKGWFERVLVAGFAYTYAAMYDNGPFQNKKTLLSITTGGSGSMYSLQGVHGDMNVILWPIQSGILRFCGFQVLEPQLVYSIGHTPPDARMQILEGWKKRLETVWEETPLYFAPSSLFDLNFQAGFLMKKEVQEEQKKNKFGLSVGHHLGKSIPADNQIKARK
The subject of series [7] is Macrophage. Put plainly: Ratio of CDDO IC50 to compound IC50 for inhibition of IFN-gamma induced NO production in mouse macrophages. It is filed as functional.
The nature of series [8]: Antiinflammatory activity in CD-1 mouse Macrophage assessed as inhibition of IFN-gamma induced NO production after 48 hrs by Griess reaction. The format is functional, cell-based.
The subject of series [9] is RAW264.7. Nature of the series: Ratio of CDDO IC50 to compound IC50 for inhibition of IFN-gamma induced NO production in mouse RAW264.7 cells. The format is functional. A digest of the protocol: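 RAW 264.7 cells were co-treated with compound (0.1 pM to 10 μM, 10-fold dilutions) and IFN-γ 10 ng/mL for 24 h. Nitric oxide in supernatants was measured by the Griess reaction. IC50 is the mean of two separate experiments, and the ratio is taken against CDDO's IC50.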

The test system of series [10] is Liver. Nature of the series: Antitumor activity against aflatoxin B1-induced tumorigenesis in F344 rat liver assessed as reduction in tumor burden at 0.3 umol/kg administered via gavage relative to control. It is filed as functional. On the set-up: scale not given: the % may be the effect or the level left. The procedure, abridged: as §1
Series [11] relates to Liver. Put plainly: Antitumor activity against aflatoxin B1-induced tumorigenesis in F344 rat liver assessed as reduction in tumor burden at 60 umol/kg administered via gavage. It is filed as functional, tissue-based. The procedure, abridged: as §1
In series [12] the test system is RAW264.7. Put plainly: Induction of HO-1 expression in mouse RAW264.7 cells at 30 nM after 6 hrs by Western blotting. The format is functional, cell-based. A digest of the protocol:
(§3)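 RAW cells treated with compound for 6 h (30–300 nM range); HO-1 detected in total cell lysates by Western blot.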

The subject of series [13] is RAW264.7. Put plainly: Induction of HO-1 expression in mouse RAW264.7 cells at 300 nM after 6 hrs by Western blotting. The format is functional, cell-based. A digest of the protocol:
as §3

Series [14] deals with RAW264.7. Nature of the series: Inhibition of IFN-gamma induced iNOS expression in mouse RAW264.7 cells at 30 nM after 24 hrs by Western blotting. It is filed as functional, cell-based.
Series [15] concerns RAW264.7. Nature of the series: Induction of HO-1 expression in mouse RAW264.7 cells at 10 nM after 6 hrs by Western blotting. The format is functional, cell-based. The procedure, abridged: (§4)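 RAW 264.7 macrophages were exposed to compound at 10–100 nM for 6 h. HO-1 protein was detected by Western blot of total cell lysates.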
Series [16] has as its system RAW264.7. Nature of the series: Induction of HO-1 expression in mouse RAW264.7 cells at 100 nM after 6 hrs by Western blotting. It is filed as functional, cell-based. The procedure, abridged:
as §4

The test system of series [17] is Liver. Put plainly: Antitumor activity against aflatoxin B1-induced tumorigenesis in F344 rat liver assessed as inhibition of preneoplastic foci formation administered via gavage. The format is functional, tissue-based. A digest of the protocol:
as §1

The subject of series [18] is Liver. Put plainly: Antitumor activity against aflatoxin B1-induced tumorigenesis in F344 rat liver assessed as reduction in tumor burden at 30 umol/kg administered via gavage. It is filed as functional, tissue-based. A digest of the protocol: as §1
For series [19], the system named is Macrophage. Put plainly: Antiinflammatory activity in CD-1 mouse Macrophage assessed as inhibition of IFN-gamma induced NO production after 48 hrs by Griess reaction in presence of glucocorticoid antagonist mifepristone. It is filed as functional, cell-based.
Series [20] relates to RAW264.7. Put plainly: Inhibition of IFN-gamma induced iNOS expression in mouse RAW264.7 cells at 300 nM after 24 hrs by Western blotting. The format is functional, cell-based.
Series [21] can be described thus: Cytotoxicity against CD-1 mouse macrophages at 10 uM. It is filed as cell-based. As to conditions: macrophage.

With `CC1(C)CC[C@]2(C(=O)n3ccnc3)CC[C@]3(C)[C@H](C(=O)C=C4[C@@]5(C)C=C(C#N)C(=O)C(C)(C)[C@@H]5CC[C@]43C)[C@@H]2C1`, the result with Liver [1] and in the series with Stomach was Active. The values for the Activity with Liver [2], in the series with Rattus norvegicus [4] and with Rattus norvegicus [5] were 99%, “Non-toxic” and “Non-toxic”, respectively. For the same compound, the IC50 in the series on RAW264.7 [3] (Mus musculus, RAW264.7, 24 h) amounted to 1 nM. Moreover, the CD in series [6] was determined as 3.3 nM.
For the compound `C#C[C@]12C=C(C#N)C(=O)C=C1[C@@]1(C)C=C(C#N)C(=O)C(C)(C)[C@@H]1CC2` (racemic) [listing 1 of 2 here], the results for the Ratio in the series with Macrophage [7] and in the series on RAW264.7 [9] were 80 and 20, respectively. Also, the Activity was 99% with Liver [2], “Non-toxic” in the series with Rattus norvegicus [4], “Non-toxic” in the series on Rattus norvegicus [5] and 90% in the series with Liver [10]. Besides, the IC50 was 1 nM in the series on RAW264.7 [3] (raw264.7) and 0.056 nM in series [8] (Mus musculus, CD-1, Macrophage, 48 h).
Consider `C#C[C@]12C=C(C#N)C(=O)C=C1[C@@]1(C)C=C(C#N)C(=O)C(C)(C)[C@@H]1CC2` (racemic) [listing 2 of 2 here], for which the result with Liver [11], in the series with RAW264.7 [12], in the series on Stomach, in the series on RAW264.7 [13], in the series on RAW264.7 [15] and in the series on RAW264.7 [16] was Active. Further, the outcome in the series on Liver [18] was Active. Further, in the series on RAW264.7 [14], the inhibition entry is “Active”. The inhibition result with Liver [17] is “Dose-dependent effect”. In series [6], this compound displayed a CD of 0.9 nM.
Turning to `CC1(C)C(=O)C(C#N)=C[C@]2(C)C3=CC(=O)C(C#N)=C[C@]3(C#C[Si](C)(C)C)CC[C@@H]12` (racemic), the result with RAW264.7 [12], in the series with RAW264.7 [13], with RAW264.7 [15] and in the series on RAW264.7 [16] was Active. Also, the inhibition result in the series with RAW264.7 [14] was “Active”. Besides, the CD in series [6] worked out at 3.5 nM.
On to `CC1(C)C(=O)C(C#N)=C[C@]2(C)C3=CC(=O)C(C#N)=C[C@]3(C)CC[C@@H]12` (racemic), for which the result in the series on Liver [1] and with RAW264.7 [13] was Active. Besides, the inhibition entry in the series with Macrophage [19] and with RAW264.7 [20] was “Active” in each case. In series [6], this compound showed a CD of 18 nM.
For the compound `CC1(C)CC[C@]2(C(=O)O)CC[C@]3(C)[C@H](C(=O)C=C4[C@@]5(C)C=C(C#N)C(=O)C(C)(C)[C@@H]5CC[C@]43C)[C@@H]2C1` [BARDOXOLONE], the outcome with Liver [1] and in the series with Stomach was inactive. For the same compound, the IC50 with RAW264.7 [3] (Mus musculus, RAW264.7, 24 h) is 17 nM; in series [8] (macrophage) it was 4.3 nM and 0.5 nM. For the same compound, in series [6], the CD stood at 2.3 nM. Moreover, the Activity entry in [21] is “Non-toxic”.

The values above are taken from ChEMBL document CHEMBL1759862, “Tricyclic compounds containing nonenolizable cyano enones. A novel class of highly potent anti-inflammatory and cytoprotective agents” (J Med Chem, 2011).
